Shown are actives, neighbours in structure and some others; about 2% of the full set was active somewhere.
TWEAK Fn14 block: inhibitors of TWEAK-Fn14 signaling, primary screen, luciferase reporter cells, uHTS; AID 1159606, 2016; TWEAK-stimulated Fn14 reporter cells, luciferase luminescence, 8 h; 360,000 tested, 2% active; inhibition, % at 10 µM; in the data active = inhibition above about 50%
TROY signal inh: inhibitors of TROY-driven NF-kB signaling, primary screen, Q293 LMP1-TROYcd cells, NF-kB luciferase, uHTS; Q293 LMP1-TROYcd NF-kB luciferase reporter, 4 h; inhibition, % at 10 µM; 360,000 tested, 0.98% active;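 active = compounds whose plate-normalised and pattern-corrected inhibition of the luciferase reporter signal at the single screening dose is 50% or more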
XiGFP reactiv: activators of inactive X chromosome reactivation, primary screen, imaging, XiGFP fibroblasts, GFP high-content imaging, set 2; XiGFP mouse fibroblasts, % GFP-positive cells imaging, 3 d; cells co-treated with 5-aza-dC sensitizer; scaled so ellipticine positive control = 100%; activation, % at 7.58 µM; 360,000 tested, 0.055% active; AID 743238, 2013;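 active = mean normalized replicate activation at least 10% and every replicate at or above 10%; inconclusive = only one of the two criteria met; inactive = mean below 10% and not all replicates reach 10%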;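 note: 0% = median of on-plate neutral control wells and 100% = ellipticine 6 µM median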
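Assay system – SV40-immortalized XiGFP fibroblast cells, line 68-5-11 · Buffer or medium – DMEM supplemented with 5-aza-dC as sensitizing agent · Dosing – one concentration, pinned · Benchmarks – positive control ellipticine, 6 µM final · Times – 3 days compound exposure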
LGR2 antag: inhibitors of bursicon-induced LGR2 CRE-luciferase signal, primary screen, cell-based, HEK293, CRE-luciferase reporter, bursicon stimulation; 380,000 tested, 0.35% active; bursicon-stimulated, 4 h; inhibition, % at 9.99 µM; Drosophila bursicon receptor LGR2 (rickets);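 active = drop in luminescence signal, shown as inhibition above about 50% in the replicate tests, limit read from the data, passing the limit was not always enough; inconclusive = probably only some replicates passing the limit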;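 note: agonist challenge used bursicon conditioned medium at about half maximal strength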
CaV13 FRET inh: Primary screen for inhibitors of IQ motif and Ca2+-dependent inactivation inhibitor domain binding in CACNA1D, Förster resonance energy transfer in living cells, …. 340,000 tested, 0.098% active. AID 743397. inhibition, % at 12.3 µM. HEK cells, CFP/YFP FRET ICDI-IQ, plate reader, 10 min; percent FRET-ratio fall versus neutral wells;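 active = mean replicate inhibition of at least 30% and at least 1% of replicates passing that level; inconclusive = only one of the two criteria is met; inactive = neither criterion is met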;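 note: 0% = median of the neutral control wells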
* = called active by the depositor; u = inconclusive; x = no result shown.

SMILES	TWEAK Fn14 block	TROY signal inh	XiGFP reactiv	LGR2 antag	CaV13 FRET inh
Cc1ccccc1S(=O)(=O)NCC[C@@H]1CC[C@H](NS(=O)(=O)c2ccccc2C)[C@H](CO)O1	x	x	0	-9	x
CO[C@H]1CC[C@@H]2CCOc3ccc(C#N)cc3C(=O)N(C)CCCC(=O)N(C)C[C@H]1O2	x	x	0	3	x
C[C@@H]1CN([C@H](C)CO)S(=O)(=O)c2ccc(C3=CCCCC3)cc2O[C@H]1CN(C)C	x	x	-1	10	x
C[C@H](CO)N1C[C@H](C)[C@@H](CN(C)Cc2cncnc2)Oc2cc(/C=C/c3ccccc3)ccc2S1(=O)=O	x	x	-1	7	x
C[C@H]1CCCCO[C@H](CN(C)S(=O)(=O)c2cn(C)cn2)[C@@H](C)CN([C@@H](C)CO)C(=O)c2cc(NC(=O)CCCN(C)C)ccc2O1	x	x	0	-6	x
C[C@@H]1CN([C@H](C)CO)C(=O)Cc2cc(NC(=O)CCC(F)(F)F)ccc2O[C@@H]1CN(C)S(=O)(=O)c1cn(C)cn1	x	x	-1	10	x
Cc1ccc(NC(=O)c2cc(-c3cc(Cl)ccc3C)n[nH]2)cc1NS(C)(=O)=O	64*	38	0	-28	-4
Cc1cc2ncc(-c3ncc(C(F)(F)F)cc3Cl)cn2n1	84*	44	x	x	-8
COC(=O)Cc1ccc2sc(-c3ccccc3)nc2c1	56*	12	0	48	-15
Cc1nn(-c2ccccc2)nc1C(=O)Nc1nnc(C(F)(F)F)s1	11	52*	0	9	2
O=C(COC(=O)COc1ccc(Cl)cc1)NC1CCCCC1	29	-9	x	x	-4
CC(=O)Nc1ccc(S(=O)(=O)Nc2cccc3cccnc23)cc1	-17	15	0	7	-3
O=C1C(C=Nc2ccccc2O)=C(O)c2ccccc21	44	8	x	65*	-8
CCC(C)(C)c1ccc2c(c1)C(=O)c1ccccc1C2=O	61*	48	0	-39	-3
C[C@@H]1CC[C@]2(C(=O)O)CC[C@]3(C)C(=CCC4[C@]56CC[C@@](O)(OC5)C(C)(C)C6CC[C@]43C)C2[C@H]1C (some centres not stated)	8	63*	x	x	x
O=C(Nc1ccccc1)N(CCCN1CCOCC1)Cc1cc2cc3c(cc2[nH]c1=O)OCCO3	28	23	x	x	x
C/C(=N\NC(=O)c1ccc(Br)cc1)C1C(=O)c2ccccc2C1=O	-4	46	x	-56	-8
Cc1cc(C)c2nc(NC(=O)c3ccc(OCC4CCCO4)cc3)sc2c1 (configuration not stated)	53*	-12	0	-26	-7
Clc1ccc(CNc2ncccn2)cc1	72*	13	0	9	-3
CCS(=O)(=O)N1CCCC(C(=O)NCCCOC)C1 (configuration not stated)	-12	-23	x	x	x
CCNC(=O)C[C@@H]1CC[C@@H]2[C@H](COc3ccc(NC(=O)c4cccs4)cc3C(=O)N2C)O1	x	x	0	-2	x
Cc1ccc(OCC(=O)NNC(=O)C2CCN(c3ncnc4sc(C)c(C)c34)CC2)cc1	26	48	0	-2	-6
CN(C)CCCNC(=O)C[C@@H]1CC[C@H]2[C@@H](COC[C@H](O)CN2Cc2cccc(Cl)c2)O1	x	x	0	7	x
COC(=O)c1sccc1N/N=C/c1cccc(OC)c1O	63*	43	0	77*	-15
COc1ccc2c(c1)CCCN2C(N)=Nc1ccc(Cl)cc1	-15	-9	0	0	-5
SMILES	TWEAK Fn14 block	TROY signal inh	XiGFP reactiv	LGR2 antag	CaV13 FRET inh
C[C@H]1CN([C@@H](C)CO)C(=O)c2c(c3ccccc3n2C)-c2ccccc2CO[C@@H]1CN(C)C(=O)Nc1ccccc1	x	x	0	22	x
C[C@@H]1CN([C@H](C)CO)C(=O)c2cc(NC(=O)Nc3cccc4ccccc34)ccc2O[C@@H](C)CCCCO[C@@H]1CN(C)S(=O)(=O)c1ccc(F)cc1	x	x	0	11	x
Cc1ccc(S(=O)(=O)Nc2ccc3c(c2)C(=O)N([C@H](C)CO)C[C@H](C)[C@@H](CN(C)C(=O)Nc2c(C)noc2C)OCCCC[C@@H](C)O3)cc1	x	x	0	0	x
CCCCCCCCN1C(=O)[C@H](CC(=O)NCC2CCCCC2)C[C@@]2(C(=O)OCC)CCCC=C12	-2	51*	0	0	-8
CN1CCN(c2nc3c(c(=O)n(C)c(=O)n3C)n2Cc2ccccc2F)CC1	0	2	0	-15	-5
O=C(Nc1nc2ccccc2[nH]1)C1CC(=O)N(c2ccc3c(c2)OCCO3)C1 (configuration not stated)	69*	36	x	x	-6
Oc1c(C(Nc2cccc(C(F)(F)F)c2)c2ccncc2)ccc2cccnc12 (configuration not stated)	52*	-28	1	20	3
N#Cc1ccc(-c2ccc3c(c2)[C@H]2[C@H](CCN2S(=O)(=O)c2ccccc2F)[C@@H](CO)N3)cc1	x	x	0	0	x
CCOc1cc(CNc2ccc3c(c2)OCCO3)cc(Br)c1OC	94*	85*	x	x	-6
CCc1cc(SC#N)cc(C)c1N	35	57*	0	-10	-3
CN1C(=O)c2cc(NC(=O)Nc3ccccc3F)ccc2OC[C@H]2O[C@@H](CC(=O)NCCc3ccncc3)CC[C@H]21	x	x	0	11	x
Cc1ccc(NC(=O)c2ccccc2NS(=O)(=O)c2ccc(Cl)s2)cc1S(=O)(=O)N1CCOCC1	78*	52*	0	u	-4
CC(C)C#Cc1cnc2c(c1)C(=O)N([C@H](C)CO)C[C@@H](C)[C@@H](CN(C)C(=O)Nc1ccc(F)cc1)O2	x	x	-1	3	x
CCOC(=O)/C(=C/c1c(C)n(C)c2ccc([N+](=O)[O-])cc12)C(C)=O	73*	50*	0	36	-14
CS(=O)(=O)N1CCN(c2ccnc3cc(Cl)ccc23)CC1	67*	21	0	3	4
N#C[C@H]1[C@H](c2ccc(C3=CCCCC3)cc2)[C@@H](CO)N1C(=O)c1cccc(F)c1	x	x	1	-8	x
Cc1sc2nc3ccc(NCc4ccco4)nn3c(=O)c2c1C	91*	3	x	x	-9
Cc1ccc2nc(NCCc3ccc(Cl)cc3)c3nncn3c2c1	-26	-1	0	8	-3
O=C(Nc1ccn(CCOC(=O)c2ccccc2)c(=O)n1)c1ccccc1	-10	54*	0	-2	-6
Cc1ccc(-c2nc(NC(=O)CSc3nnc4scc(-c5ccccc5)n34)ns2)cc1	48	52*	0	6	-2
C=CCn1c(NS(=O)(=O)c2ccccc2)c(S(=O)(=O)c2ccc(C)cc2)c2nc3ccccc3nc21	0	20	0	-1	-3
Cn1cnc([N+](=O)[O-])c1S(=O)(=O)Oc1ccccc1	27	45	4	17	-7
Fc1ccc(CSc2nncn2NCc2ccccc2)cc1	77*	49	x	x	-5
